Rows were chosen to be rich in hits. Some 5.1% of all compounds tested hit in one or more screens of this group.
STAT3 blocker = reduces IL-6 driven STAT3 reporter signal. U3A cells, IL-6 STAT3-luciferase reporter, luminescence; host cell line lacks STAT1. inhibition, % at 5.5 µM. 190,000 compounds, 0.89% hits;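 active = inhibition above the mean inhibition across all screened compounds plus 3 SD, cut at about 44% in these data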
APP 5'UTR act = APP 5'UTR luciferase reporter activation; SH-SY5Y APP 5'UTR luciferase reporter, luminescence; zero percent = DMSO vehicle wells; 190,000 compounds, 1% hits; activation, % at 2 µM; AID 1276;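 active = activation above a set limit, based on mean plus 3 SD of controls, cut at about 140% in these data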
STAT1 inh = STAT1 signaling inhibition. NIH 3T3 STAT1-luciferase reporter, IFN-gamma, luminescence. inhibition, % at 5.5 µM. 200,000 compounds, 0.35% hits;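 active = inhibition above a set limit, the mean inhibition across all tested compounds plus 3 SD, cut at about 34% in these data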
NF-kB neuron act = compounds increasing NF-kB expression in human neuronal cells; NF-kB reporter expression; stronger effect = higher value; fold change at 12.5 µM; 190,000 compounds, 1.6% hits; in the data active = fold change above about 3.3
STAT3 act = STAT3 signaling activation; activation (% of control), % at 5.6 µM; AID 871; U3A cells, IL-6 STAT3-luciferase reporter, luminescence; 100% = signal with IL-6 EC80 alone; 190,000 compounds, 0.91% hits;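 active = activation above the screen-wide mean of compound activation plus 3 SD, cut at about 130% in these data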
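system = STAT3-luciferase reporter U3A cells | reagent = IL-6 stimulus at 33 ng/mL final | timing = 1 h compound pre-exposure, 6 h IL-6 stimulation, 37 °C | measured by = luminescence | evaluation = % activation versus median of IL-6-stimulated wells | control set = IL-6-only wells as 100% reference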
STAT1 act = increases IFN-gamma driven STAT1 reporter signal; NIH 3T3 STAT1-luciferase reporter, luminescence; 100% = IFN-gamma alone, no compound; activation (% of control), % at 5.5 µM; 200,000 compounds, 2.6% hits; AID 932;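 active = activation above the screen-wide mean activation plus 3 SD, cut at about 130% in these data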
Of the large screens only hits and unclear results are named; the others gave an inactive call.

COc1ccc2c(c1)sc(=N)n2C	none
O=C(Nc1ccccc1)c1ccc(S(=O)(=O)N2CCCCC2)cc1	none
O=Cc1c(OCc2ccccc2)ccc2ccccc12	STAT1 act 134.2
Cc1cc(=O)n2nc(-c3ccc(C(F)(F)F)cc3)sc2n1	STAT1 act 129.3
O=c1oc2ccccc2cc1NCc1ccccc1O	NF-kB neuron act 3.6
O=C(CC1NCCc2ccccc21)Nc1ccc(Cl)cc1 (stereo unspecified)	STAT3 act 133.0
COC(=O)Cc1ccc(NC(=O)c2ccc(C(C)(C)C)cc2)cc1	STAT3 blocker 85, STAT1 inh 44
O=C(CSCC(=O)Nc1nc(-c2ccc3c(c2)OCO3)cs1)Nc1nccs1	none (no result: STAT3 blocker, STAT3 act)
COc1ccccc1-n1cc(C(=O)NCC(=O)N2CCN(c3ccccc3)CC2)c2ccccc2c1=O	STAT1 act 136
Cc1cc(C)n(CC(O)COc2ccc3ccccc3c2)n1 (stereo unspecified)	STAT1 act 133
CCc1cccc(C)c1NC(=O)CN(C)Cc1ccccc1F	none
Cc1cc(N2CCOCC2)ccc1/C=C1\NC(=O)N(CC(=O)Nc2ccccc2C)C1=O	none
O=c1cnnc(N/N=C/C2CC=CCC2)[nH]1 (stereo unspecified)	none
CC(=O)Nc1ccccc1NC(=O)c1ccccc1	none
CCOC(=O)Cc1csc(NC(=O)CCCCCN2C(=O)c3ccccc3C2=O)n1	none
CC(C)(C)c1ccc(C(=O)Nc2ccc(NC(=O)c3ccco3)cc2)cc1	none
COc1ccc(NC(=O)/C(=C/c2cccnc2)NC(=O)c2cccs2)cc1	none
C/C(=N\NC(=O)c1ccccc1NC(=O)c1ccc(Cl)cc1)c1ccncc1	STAT3 blocker 105.8, STAT1 inh 96.4
O=C(NC12CC3CC(CC(C3)C1)C2)c1ccc(-c2ccc(Br)cc2)o1	STAT1 act 144
N#C/C(=N\Nc1ccc(S(=O)(=O)N2CCCCCC2)cc1)C(N)=S	none
O=C(NCC1CCCO1)c1csc(Nc2cccc3ccccc23)n1 (stereo unspecified)	none
CC(C)c1ccc(CNc2ccc([N+](=O)[O-])cn2)cc1	STAT1 act 138
CCOC(=O)c1sc(-c2ccccc2)cc1N	STAT1 act 132
O=C(N/N=C\c1ccc(Oc2ccccc2)cc1)c1csnn1	NF-kB neuron act 7.46, STAT1 act 137.3
COC(=O)C(Cc1ccccc1)NC(=O)c1cccc(S(=O)(=O)N(C)C)c1 (stereo unspecified)	none
CSc1ccc(/C=N/NC(=O)c2cccc(O)c2)cc1	STAT3 blocker 47, APP 5'UTR act 159, NF-kB neuron act 4.5
CNC(=S)N1N=C(c2ccccc2)CC1c1ccccc1Cl (stereo unspecified)	none
Cc1nc(NC(=O)c2ccc(F)cc2)nc2cc3c(cc12)OCO3	none
COc1ccc(C2=NOC(CNC(N)=S)C2)cc1 (stereo unspecified)	NF-kB neuron act 4.3
O=c1oc2ccccc2cc1-c1ccc(O)cc1	STAT1 act 134
CN1CCN(CC(=O)N2c3ccccc3C(C)(c3ccccc3)CC2(C)C)CC1 (stereo unspecified)	NF-kB neuron act 6
Cn1c(SCc2nc3ccccc3s2)nnc1-c1cccs1	none
O=C(Oc1coc(CSc2nnc(NC(=O)c3cccs3)s2)cc1=O)c1ccccc1	none
Cc1ccc2nc(-c3ccc(NC(=S)NC4CC(C)(C)NC(C)(C)C4)cc3)sc2c1	APP 5'UTR act 168, STAT1 act 135
Cc1c(N=Nc2c(-c3ccc([N+](=O)[O-])cc3)[nH]n(C(N)=S)c2=O)cccc1[N+](=O)[O-]	STAT3 blocker 77
N/C(=N\OC(=O)c1ccc2ccccc2c1)c1ccncc1	APP 5'UTR act 149, STAT1 act 148
COc1ccc(-c2nc(=S)c3ccc4ccccc4c3[nH]2)cc1	none
O=C1CN(C(=O)COC(=O)c2ccc[n+]([O-])c2)c2ccccc2N1	none
COC(=O)c1ccc(CN2CCN(CC=C(C)C)C(CCO)C2)cc1 (stereo unspecified)	none
COC(=O)Cn1c(C)nc2c(sc3nc(C)cc(C)c32)c1=O	STAT1 act 141.0
O=C(NC(=S)Nc1nc2ccccc2s1)c1cccs1	APP 5'UTR act 145, STAT3 act 151, STAT1 act 133
Cc1cc(C(=O)Cn2nc(C(=O)O)c3ccccc3c2=O)c(C)n1CC(F)(F)F	STAT1 act 142.4
N#C/C(=C/c1ccc(N2CCCCCC2)o1)c1ccc(Cl)cc1	NF-kB neuron act 3.44
Nc1nc(CSc2ncn(-c3ccccc3)n2)cs1	STAT1 act 132
O=C(Nc1ccccc1)c1ccn[nH]1	NF-kB neuron act 3.4, STAT1 act 138
COc1ccc(OC)c(Cc2nnc(CCC(=O)N3CCCCC3)o2)c1	STAT1 act 131.8
COc1ccc(CCC(=O)Nc2sccc2C#N)cc1	STAT1 act 130
Cc1ccnc2ccc(-c3nc4ccccc4o3)cc12	STAT3 act 153, STAT1 act 136
Cc1ccc(NC(=O)c2ocnc2C)cc1Cl	STAT1 act 145
COC(=O)c1ccc2nc(-c3cccc(N)c3)cn2c1	STAT3 blocker 74.5, STAT1 inh 60.0
Cc1nn(C(C)(C)C)c(OC(=O)c2cccs2)c1S(=O)(=O)c1ccccc1	STAT1 act 129.4
CC(N=Cc1c(O)c2ccccc2oc1=O)C(=O)O (stereo unspecified)	none
CCN(Cc1ccccc1)c1ccc(N=Nc2nn(C)c(C)c2[N+](=O)[O-])cc1	STAT1 act 133
CSc1nc(-c2ccccc2)cn1-c1ccc(NC(C)=O)cc1	none
CCOC(=O)c1sc(-c2ccccc2)cc1NC(=O)Nc1ccc([N+](=O)[O-])cc1	none
Cc1nc(C)c(Cc2ccccc2Cl)c(=O)[nH]1	none
NNC(=O)c1cc(-c2ccco2)[nH]n1	none
O=c1[nH]c2ccccc2nc1C(F)(F)C(F)F	STAT1 act 137.5
COC(=O)c1ccc(CSCC(=O)Nc2ccccc2)cc1	none
O=C(N/N=C/c1cn(-c2ccccc2)nc1-c1cccnc1)c1cccnc1	none
O=C1CC(C(=O)Nc2ccc(Cl)cc2[N+](=O)[O-])C2(CCCCC2)O1 (stereo unspecified)	none
C/C(=N\NC(=O)c1cc(C)[nH]n1)c1cccs1	none
O=C(N/N=C/c1c[nH]c2ccccc12)c1ccn(Cc2ccc(Cl)cc2Cl)n1	STAT3 act 135.5
O=C(Nc1nc2ccccc2[nH]1)c1ccccc1	APP 5'UTR act 214.2
Cc1ccc2c(COC(=O)CNC(=O)c3ccccc3)cc(=O)oc2c1	none
Cc1ccc(C(=O)Nc2ncc(Cc3ccc(F)cc3)s2)o1	NF-kB neuron act 7.9
N#CC1=C(N)Oc2ccc3ccc(O)cc3c2C1c1ccsc1 (stereo unspecified)	none
O=C(NC(=S)Nc1cccnc1)c1cc2ccccc2o1	STAT1 act 131
